Our source for the IC50, Inhibition and microsomal CLint values is ChEMBL document CHEMBL1146728, “Statin-derived 1,3-oxazinan-2-ones as submicromolar inhibitors of LFA-1/ICAM-1 interaction: stabilization of the metabolically labile vanillyl side chain” (Bioorg Med Chem Lett, 2004).

Broadly, the IC50 is the point on the concentration scale where inhibition reaches its midpoint. What is called Inhibition is the change of the read-out against control, counted positive when it falls.

Data set [1] addresses T1, Intercellular adhesion molecule (ICAM-1), Integrin alpha-L/beta-2 (Homo sapiens, UniProt P05107+P20701). Description: Inhibition of HUT78 cell adhesion to immobilized ICAM-1 protein. The class given is functional, cell-based.
Data set [2] concerns Mus musculus. Description: Anti-inflammatory activity against murine model of allergic contact dermatitis (mACD) after single oral administration (0.1 mg/kg) (in vivo). Type of data set: functional. The gist of the method: (§1)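 Oxazolone-sensitized mice, eight per group, challenged with 10 µL of 2.0% oxazolone on the inner surface of the right ear; unchallenged left ear served as control. Single oral dose of compound given 2 h after challenge. Ear weight difference at 24 h used as swelling measure. Result is % inhibition versus vehicle controls, mean ± SEM, ANOVA/Dunnett or H/U-test.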

The target of data set [3] is T1, Intercellular adhesion molecule (ICAM-1), Integrin alpha-L/beta-2. Nature of the data set: In vitro inhibition of recombinant ICAM-1 binding to purified immobilized LFA-1 using cell-free assay. The class given is functional.
Data set [4] in a line: Intrinsic clearance in rat liver microsomes was determined. The class given is ADME, Microsome. As to conditions: read-out: Clearance. The gist of the method:
(§2)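 Pooled liver microsomes at 0.15 mg/mL protein, compound at 1 µM, in 100 mM phosphate buffer pH 7.4 with 5 mM MgCl2, 1 mM EDTA, 0.35 mg/mL albumin and alamethicin, at 37°C. Started with final 4 mM UDPGA plus 1 mM NADPH and stopped at 5 and 20 min with ACN containing 0.02% FA. Single incubations, clearance in µL/min/mg.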
Background: Liver microsomes are a subcellular fraction often used to study metabolism.

Data set [5] can be described thus: Intrinsic clearance in human liver microsomes was determined. Type of data set: ADME, Microsome. As to conditions: read-out: Clearance. In outline:
as §2

Data set [6] relates to Mus musculus. Nature of the data set: Anti-inflammatory activity against murine model of allergic contact dermatitis (mACD) after single oral administration (1 mg/kg) (in vivo). Type of data set: functional. The gist of the method: as §1

T1 sequence (P20701 whole entry): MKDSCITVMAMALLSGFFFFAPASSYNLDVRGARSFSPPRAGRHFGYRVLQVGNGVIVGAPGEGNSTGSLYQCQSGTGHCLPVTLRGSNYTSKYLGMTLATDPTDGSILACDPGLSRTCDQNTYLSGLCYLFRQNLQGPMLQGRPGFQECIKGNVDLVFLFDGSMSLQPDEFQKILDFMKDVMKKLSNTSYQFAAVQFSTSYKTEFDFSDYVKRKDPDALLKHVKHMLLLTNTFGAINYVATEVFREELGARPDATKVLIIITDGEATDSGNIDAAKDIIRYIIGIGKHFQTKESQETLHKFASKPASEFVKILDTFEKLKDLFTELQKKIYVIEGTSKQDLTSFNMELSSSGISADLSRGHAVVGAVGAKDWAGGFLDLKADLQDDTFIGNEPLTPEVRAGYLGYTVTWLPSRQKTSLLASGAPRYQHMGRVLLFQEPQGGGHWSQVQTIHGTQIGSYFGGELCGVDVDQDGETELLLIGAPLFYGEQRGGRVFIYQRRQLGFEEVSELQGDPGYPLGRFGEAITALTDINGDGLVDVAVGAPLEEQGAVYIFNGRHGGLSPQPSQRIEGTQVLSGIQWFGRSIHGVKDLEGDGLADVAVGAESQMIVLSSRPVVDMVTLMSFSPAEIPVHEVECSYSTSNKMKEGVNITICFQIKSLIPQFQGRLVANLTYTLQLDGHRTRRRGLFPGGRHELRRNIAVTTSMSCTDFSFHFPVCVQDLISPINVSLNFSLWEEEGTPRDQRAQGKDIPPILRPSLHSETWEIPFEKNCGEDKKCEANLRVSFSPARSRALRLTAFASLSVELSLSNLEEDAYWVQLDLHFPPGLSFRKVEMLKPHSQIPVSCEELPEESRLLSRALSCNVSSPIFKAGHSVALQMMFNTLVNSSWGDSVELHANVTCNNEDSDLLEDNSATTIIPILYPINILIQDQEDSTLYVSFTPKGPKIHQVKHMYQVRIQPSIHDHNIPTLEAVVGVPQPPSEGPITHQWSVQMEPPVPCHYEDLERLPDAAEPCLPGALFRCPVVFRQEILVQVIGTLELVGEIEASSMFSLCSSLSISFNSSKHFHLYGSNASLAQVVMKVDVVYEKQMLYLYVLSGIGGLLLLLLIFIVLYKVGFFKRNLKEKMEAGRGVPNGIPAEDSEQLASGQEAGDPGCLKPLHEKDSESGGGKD
T1 sequence (P05362 whole entry, further chain): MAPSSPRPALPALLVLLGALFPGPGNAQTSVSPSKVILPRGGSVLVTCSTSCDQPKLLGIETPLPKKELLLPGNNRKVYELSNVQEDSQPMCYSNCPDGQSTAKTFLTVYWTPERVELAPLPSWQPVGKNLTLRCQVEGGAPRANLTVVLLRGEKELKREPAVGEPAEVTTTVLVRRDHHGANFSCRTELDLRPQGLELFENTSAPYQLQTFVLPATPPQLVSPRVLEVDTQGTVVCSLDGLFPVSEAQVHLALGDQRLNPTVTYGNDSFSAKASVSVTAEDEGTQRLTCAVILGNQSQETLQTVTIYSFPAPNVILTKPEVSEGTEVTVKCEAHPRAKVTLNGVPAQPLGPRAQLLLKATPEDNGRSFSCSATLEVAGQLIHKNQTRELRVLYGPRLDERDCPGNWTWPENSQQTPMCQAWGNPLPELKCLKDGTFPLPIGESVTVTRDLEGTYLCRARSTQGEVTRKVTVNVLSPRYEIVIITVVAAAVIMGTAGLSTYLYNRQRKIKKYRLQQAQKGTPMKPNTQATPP
T1 sequence (P05107 whole entry): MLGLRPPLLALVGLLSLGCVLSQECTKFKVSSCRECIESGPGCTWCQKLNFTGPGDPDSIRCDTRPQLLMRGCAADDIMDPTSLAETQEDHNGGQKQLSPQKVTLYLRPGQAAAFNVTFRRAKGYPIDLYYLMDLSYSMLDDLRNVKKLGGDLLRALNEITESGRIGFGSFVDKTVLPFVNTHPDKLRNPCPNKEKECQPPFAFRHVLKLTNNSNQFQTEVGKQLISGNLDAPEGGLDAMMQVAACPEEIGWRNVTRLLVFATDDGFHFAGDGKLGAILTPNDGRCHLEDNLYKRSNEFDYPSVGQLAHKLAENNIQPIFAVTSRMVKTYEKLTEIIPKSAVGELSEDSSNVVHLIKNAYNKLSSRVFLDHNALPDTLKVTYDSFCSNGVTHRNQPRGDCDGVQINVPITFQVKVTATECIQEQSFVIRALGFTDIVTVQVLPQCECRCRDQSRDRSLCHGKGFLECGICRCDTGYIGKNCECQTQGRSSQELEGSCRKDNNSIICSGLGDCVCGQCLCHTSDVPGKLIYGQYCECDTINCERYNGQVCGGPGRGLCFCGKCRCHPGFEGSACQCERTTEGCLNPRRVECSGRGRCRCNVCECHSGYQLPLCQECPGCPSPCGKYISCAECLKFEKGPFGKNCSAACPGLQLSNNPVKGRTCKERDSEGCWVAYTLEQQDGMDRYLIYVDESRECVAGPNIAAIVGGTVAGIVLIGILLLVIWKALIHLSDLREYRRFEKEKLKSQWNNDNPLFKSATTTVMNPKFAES

On to `CC[C@H](C)C(=O)O[C@H]1C[C@@H](C)C=C2C=C[C@H](C)[C@H](CC[C@@H]3C[C@H](CC(=O)NC)N(Cc4ccc5c(c4)OCO5)C(=O)O3)[C@H]21`, for which the IC50 in data set [1] worked out at 6420 nM; in data set [3], 170 nM. Besides, the Inhibition in data set [2] is 28%; in data set [6], 29%. Also, the microsomal CLint in data set [4] amounted to 100 µL/min/mg; in data set [5], 383 µL/min/mg.

Take `CC[C@H](C)C(=O)O[C@H]1C[C@@H](C)C=C2C=C[C@H](C)[C@H](CC[C@@H]3C[C@H](CC(=O)OC)N(Cc4cccc(OC)c4)C(=O)O3)[C@H]21`: the IC50 is 4500 nM in data set [1] and 680 nM in data set [3]. Also, the Inhibition in data set [6] amounted to 23%.

Consider `CC[C@H](C)C(=O)O[C@H]1C[C@@H](C)C=C2C=C[C@H](C)[C@H](CC[C@@H]3C[C@H](CC(=O)NC)N(Cc4ccc(C(C)(C)O)cc4)C(=O)O3)[C@H]21`, for which the figures for the Inhibition in data set [2] and in data set [6] were 9% and 26%, respectively. In addition, the IC50 in data set [3] was found to be 1500 nM. Also, the microsomal CLint in data set [4] and in data set [5] was greater than 500 µL/min/mg in each case.

Take `CC[C@H](C)C(=O)O[C@H]1C[C@@H](C)C=C2C=C[C@H](C)[C@H](CC[C@@H]3C[C@H](CC(=O)NC)N(Cc4ccc(C(=O)O)cc4)C(=O)O3)[C@H]21`: the IC50 is greater than 30000 nM in data set [1] and 870 nM in data set [3]. Further, the microsomal CLint amounted to 214 µL/min/mg in data set [4] and 205 µL/min/mg in data set [5]. For the same compound, the Inhibition in data set [6] turned out to be 21%.

On to `CC[C@H](C)C(=O)O[C@H]1C[C@@H](C)C=C2C=C[C@H](C)[C@H](CC[C@@H]3C[C@H](CC(=O)OC)N(Cc4ccc(C(=O)NC)cc4)C(=O)O3)[C@H]21`, for which the IC50 was greater than 30000 nM in data set [1] and 1300 nM in data set [3]. Also, the Inhibition in data set [6] is given as 8%.

`CC[C@H](C)C(=O)O[C@H]1C[C@@H](C)C=C2C=C[C@H](C)[C@H](CC[C@@H]3C[C@H](CC(=O)OC)N(Cc4ccc5c(c4)OCO5)C(=O)O3)[C@H]21`: the IC50 in data set [1] was determined as 2590 nM; in data set [3], 1000 nM. For the same compound, the Inhibition is 32% in data set [2] and 42% in data set [6].

As for `CC[C@H](C)C(=O)O[C@H]1C[C@@H](C)C=C2C=C[C@H](C)[C@H](CC[C@@H]3C[C@H](CC(=O)OC)N(Cc4ccc5c(c4)OC(F)(F)O5)C(=O)O3)[C@H]21`, the IC50 in data set [1] and in data set [3] was greater than 30000 nM throughout. Besides, in data set [6], the Inhibition is on record as -3%.

`CC[C@H](C)C(=O)O[C@H]1C[C@@H](C)C=C2C=C[C@H](C)[C@H](CC[C@@H]3C[C@H](CC(=O)NC)N(Cc4cccc(OC)c4)C(=O)O3)[C@H]21`: the IC50 in data set [1] amounted to 6500 nM; in data set [3], 270 nM. Further, the microsomal CLint in data set [4] was found to be 123 µL/min/mg; in data set [5], 55 µL/min/mg. Moreover, the Inhibition in data set [6] is 21%.

Turning to `CC[C@H](C)C(=O)O[C@H]1C[C@@H](C)C=C2C=C[C@H](C)[C@H](CC[C@@H]3C[C@H](CC(=O)OC)N(Cc4ccc(O)c(OC)c4)C(=O)O3)[C@H]21`, the values for the IC50 in data set [1] and in data set [3] were 120 nM and 50 nM, respectively. Further, the Inhibition is 16% in data set [2] and 46% in data set [6].

As for `CC[C@H](C)C(=O)O[C@H]1C[C@@H](C)C=C2C=C[C@H](C)[C@H](CC[C@@H]3C[C@H](CC(=O)OC)N(Cc4ccc(C(C)(C)O)cc4)C(=O)O3)[C@H]21`, the IC50 in data set [1] worked out at 7690 nM; in data set [3], 3000 nM. For the same compound, the Inhibition was 12% in data set [2] and 33% in data set [6].

For `CC[C@H](C)C(=O)O[C@H]1C[C@@H](C)C=C2C=C[C@H](C)[C@H](CC[C@@H]3C[C@H](CC(=O)NC)N(Cc4ccc(C(=O)NC)cc4)C(=O)O3)[C@H]21`, the values for the IC50 in data set [1] and in data set [3] were greater than 30000 nM and 620 nM, respectively. For the same compound, the Inhibition is 32% in data set [2] and 26% in data set [6]. In addition, the microsomal CLint in data set [4] and in data set [5] was greater than 500 µL/min/mg in each case.

Regarding `CC[C@H](C)C(=O)O[C@H]1C[C@@H](C)C=C2C=C[C@H](C)[C@H](CC[C@@H]3C[C@H](CC(=O)NC)N(CCc4ccc(O)c(OC)c4)C(=O)O3)[C@H]21`, the IC50 in data set [1] was 9500 nM; in data set [3] it was 800 nM. Moreover, the Inhibition in data set [2] is 29%; in data set [6] it was 43%. Also, the microsomal CLint in data set [4] and in data set [5] was greater than 500 µL/min/mg throughout.

As for `CC[C@H](C)C(=O)O[C@H]1C[C@@H](C)C=C2C=C[C@H](C)[C@H](CC[C@@H]3C[C@H](CC(=O)OC)N(CCc4ccc(O)c(OC)c4)C(=O)O3)[C@H]21`, the IC50 in data set [1] amounted to 20500 nM; in data set [3], 640 nM. For the same compound, the Inhibition in data set [2] is on record as 9%; in data set [6], 30%.

`CC[C@H](C)C(=O)O[C@H]1C[C@@H](C)C=C2C=C[C@H](C)[C@H](CC[C@@H]3C[C@H](CC(=O)NC)N(Cc4ccc5c(c4)OC(F)(F)O5)C(=O)O3)[C@H]21`: the IC50 was found to be 5590 nM in data set [1] and 1150 nM in data set [3]. Moreover, the microsomal CLint in data set [4] was 207 µL/min/mg; in data set [5], greater than 500 µL/min/mg. For the same compound, the Inhibition in data set [6] worked out at 19%.

`CC[C@H](C)C(=O)O[C@H]1C[C@@H](C)C=C2C=C[C@H](C)[C@H](CC[C@@H]3C[C@H](CC(=O)NC)N(Cc4ccc(O)c(OC)c4)C(=O)O3)[C@H]21`: the IC50 amounted to 250 nM in data set [1] and 50 nM in data set [3]. Further, the Inhibition in data set [2] was determined as 39%; in data set [6] it was 47%. The microsomal CLint in data set [4] and in data set [5] was greater than 500 µL/min/mg throughout.
